Each structure is given as a SMILES string.

The text below walks through data of ChEMBL document CHEMBL5653631, “A Potent and Selective ULK1 Inhibitor Suppresses Autophagy and Sensitizes Cancer Cells to Nutrient Stress” (iScience, 2018).

The target of test [1] is RAC-alpha serine/threonine-protein kinase (Homo sapiens) (UniProt P31749). The test can be described thus: Inhibition of human recombinant AKT1 at 40 nM related to control ULK1. In outline: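 Radiometric activity assays in a panel of 327 human recombinant kinases, each run in duplicate at one inhibitor concentration. Activity remaining is expressed as percent of vehicle control, and percent inhibition is calculated as 100% minus percent activity remaining.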

The target of test [2] is Receptor tyrosine-protein kinase erbB-2 (Homo sapiens) (UniProt P04626). The test is described as follows: Inhibition of human recombinant ErbB2 at 40 nM in presence of ATP by radiometric assay relative to control.
In test [3] the target is T1, Tyrosine-protein kinase ITK/TSK (Homo sapiens) (UniProt Q08881).
T1 sequence (whole entry): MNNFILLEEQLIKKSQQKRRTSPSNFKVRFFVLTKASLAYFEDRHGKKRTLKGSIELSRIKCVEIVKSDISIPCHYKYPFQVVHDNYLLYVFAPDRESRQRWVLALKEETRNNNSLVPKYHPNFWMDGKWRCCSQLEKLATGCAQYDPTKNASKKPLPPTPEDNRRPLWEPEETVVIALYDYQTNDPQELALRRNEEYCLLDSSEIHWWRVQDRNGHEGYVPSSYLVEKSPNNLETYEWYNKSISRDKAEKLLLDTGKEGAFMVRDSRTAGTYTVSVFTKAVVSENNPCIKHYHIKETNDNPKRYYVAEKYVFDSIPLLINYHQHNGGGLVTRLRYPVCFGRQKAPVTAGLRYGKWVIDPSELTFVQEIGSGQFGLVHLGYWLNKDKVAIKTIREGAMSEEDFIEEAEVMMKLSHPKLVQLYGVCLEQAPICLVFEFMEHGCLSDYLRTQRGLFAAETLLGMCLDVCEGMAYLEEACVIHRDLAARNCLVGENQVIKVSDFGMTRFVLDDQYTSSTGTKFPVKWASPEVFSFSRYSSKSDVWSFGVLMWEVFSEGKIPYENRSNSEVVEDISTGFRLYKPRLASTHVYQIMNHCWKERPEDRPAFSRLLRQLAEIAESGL
The test is described as follows: Inhibition of human recombinant ITK at 40 nM related to control ULK1.

Test [4] has as its target Serine/threonine-protein kinase pim-2 (Homo sapiens) (UniProt Q9P1W9). The test is described as follows: Inhibition of human recombinant PIM2 at 500 nM in presence of ATP by radiometric assay relative to control.
Test [5] addresses Cyclin-dependent kinase-like 3 (Homo sapiens) (UniProt Q8IVW4). The test can be described thus: Inhibition of human recombinant CDKL3 at 500 nM related to control ULK1.
The target of test [6] is Casein kinase II subunit alpha (Homo sapiens) (UniProt P68400). The test can be described thus: Inhibition of human recombinant CK2a1 at 500 nM in presence of ATP by radiometric assay relative to control.
Test [7] concerns the target RAC-gamma serine/threonine-protein kinase (Homo sapiens) (UniProt Q9Y243). The test is described as follows: Inhibition of human recombinant AKT3 at 15 nM in presence of ATP by radiometric assay relative to control. In outline: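 Panel of 327 recombinant human kinases in radiometric activity assays, each screened in duplicate at a single inhibitor concentration; percent activity remaining relative to vehicle control, percent inhibition taken as 100 minus activity remaining.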

Test [8] has as its target Serine/threonine-protein kinase SBK1 (Homo sapiens) (UniProt Q52WX2). The test is described as follows: Inhibition of human recombinant SBK1 at 15 nM in presence of ATP by radiometric assay relative to control.
Test [9] concerns the target 5'-AMP-activated protein kinase catalytic subunit alpha-1 (Homo sapiens) (UniProt Q13131). The test can be described thus: Inhibition of human recombinant AMPKa1 at 15 nM in presence of ATP by radiometric assay relative to control. In outline:
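Panel of 327 recombinant human kinases, each assayed in vitro by radiometric activity assay in duplicate at a single inhibitor concentration per compound, chosen with reference to its ULK1 inhibition. Activity remaining was expressed as percent of vehicle control, and percent inhibition was calculated as 100 minus percent activity remaining.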

Test [10] addresses T2, Serine/threonine-protein kinase STK11 (Homo sapiens) (UniProt Q15831).
T2 sequence (whole entry): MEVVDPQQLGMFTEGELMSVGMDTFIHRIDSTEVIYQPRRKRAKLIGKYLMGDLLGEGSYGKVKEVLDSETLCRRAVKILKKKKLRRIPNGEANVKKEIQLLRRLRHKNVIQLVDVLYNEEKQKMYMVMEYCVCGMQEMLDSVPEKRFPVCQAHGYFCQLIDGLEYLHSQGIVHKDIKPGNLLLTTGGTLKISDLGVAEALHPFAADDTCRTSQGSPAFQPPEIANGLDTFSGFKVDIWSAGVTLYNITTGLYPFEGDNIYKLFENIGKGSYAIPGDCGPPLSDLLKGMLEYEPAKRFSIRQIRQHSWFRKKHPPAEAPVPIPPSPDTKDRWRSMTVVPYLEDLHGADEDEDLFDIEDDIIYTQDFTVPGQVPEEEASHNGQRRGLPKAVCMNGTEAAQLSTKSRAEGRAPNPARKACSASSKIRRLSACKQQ
The test can be described thus: Inhibition of human recombinant LKB1 at 15 nM in presence of ATP by radiometric assay relative to control.

For test [11], the target named is Leukocyte tyrosine kinase receptor (Homo sapiens) (UniProt P29376). The test is described as follows: Inhibition of human recombinant LTK at 15 nM related to control ULK1.
The target in test [12] is Serine/threonine-protein kinase WNK1 (Homo sapiens) (UniProt Q9H4A3). The test can be described thus: Inhibition of human recombinant Wnk1 at 15 nM in presence of ATP by radiometric assay relative to control.

Sequence of Serine/threonine-protein kinase SBK1 (Homo sapiens) (Q52WX2 whole entry): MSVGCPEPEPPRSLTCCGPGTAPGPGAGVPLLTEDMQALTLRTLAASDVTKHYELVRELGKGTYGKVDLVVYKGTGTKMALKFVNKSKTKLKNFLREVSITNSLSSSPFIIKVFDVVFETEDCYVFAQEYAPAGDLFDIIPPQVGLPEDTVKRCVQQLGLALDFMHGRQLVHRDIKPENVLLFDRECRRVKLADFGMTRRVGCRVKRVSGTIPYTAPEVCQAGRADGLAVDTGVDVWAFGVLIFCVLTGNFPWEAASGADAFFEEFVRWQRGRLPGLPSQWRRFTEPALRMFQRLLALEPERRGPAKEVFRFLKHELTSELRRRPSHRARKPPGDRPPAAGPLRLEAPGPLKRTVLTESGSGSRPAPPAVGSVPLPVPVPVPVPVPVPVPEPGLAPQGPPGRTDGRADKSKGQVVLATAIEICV
Sequence of Serine/threonine-protein kinase pim-2 (Homo sapiens) (Q9P1W9 whole entry, looked up): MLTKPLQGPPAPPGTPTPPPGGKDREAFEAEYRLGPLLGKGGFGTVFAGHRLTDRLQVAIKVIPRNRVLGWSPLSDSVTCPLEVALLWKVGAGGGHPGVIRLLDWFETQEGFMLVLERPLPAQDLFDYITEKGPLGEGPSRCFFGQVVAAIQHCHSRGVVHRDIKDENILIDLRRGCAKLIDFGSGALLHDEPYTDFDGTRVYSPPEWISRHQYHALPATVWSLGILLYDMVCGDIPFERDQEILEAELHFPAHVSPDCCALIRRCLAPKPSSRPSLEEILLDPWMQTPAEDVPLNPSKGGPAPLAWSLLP
Sequence of 5'-AMP-activated protein kinase catalytic subunit alpha-1 (Homo sapiens) (Q13131 whole entry, looked up): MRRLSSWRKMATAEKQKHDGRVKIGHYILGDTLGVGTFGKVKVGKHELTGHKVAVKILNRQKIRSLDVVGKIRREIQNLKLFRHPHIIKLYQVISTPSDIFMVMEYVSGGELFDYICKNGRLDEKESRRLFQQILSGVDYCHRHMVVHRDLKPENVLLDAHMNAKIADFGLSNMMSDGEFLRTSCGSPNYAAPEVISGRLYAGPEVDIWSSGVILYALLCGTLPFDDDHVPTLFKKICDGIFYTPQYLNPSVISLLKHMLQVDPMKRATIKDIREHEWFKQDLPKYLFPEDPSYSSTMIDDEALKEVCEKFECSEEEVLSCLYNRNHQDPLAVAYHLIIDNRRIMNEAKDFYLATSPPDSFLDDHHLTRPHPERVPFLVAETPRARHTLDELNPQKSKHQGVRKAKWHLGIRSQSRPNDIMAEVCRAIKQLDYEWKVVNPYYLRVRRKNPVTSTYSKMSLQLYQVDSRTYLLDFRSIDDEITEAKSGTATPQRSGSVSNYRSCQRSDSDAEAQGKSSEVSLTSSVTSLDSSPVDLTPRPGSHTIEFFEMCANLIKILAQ
Sequence of Leukocyte tyrosine kinase receptor (Homo sapiens) (P29376 whole entry): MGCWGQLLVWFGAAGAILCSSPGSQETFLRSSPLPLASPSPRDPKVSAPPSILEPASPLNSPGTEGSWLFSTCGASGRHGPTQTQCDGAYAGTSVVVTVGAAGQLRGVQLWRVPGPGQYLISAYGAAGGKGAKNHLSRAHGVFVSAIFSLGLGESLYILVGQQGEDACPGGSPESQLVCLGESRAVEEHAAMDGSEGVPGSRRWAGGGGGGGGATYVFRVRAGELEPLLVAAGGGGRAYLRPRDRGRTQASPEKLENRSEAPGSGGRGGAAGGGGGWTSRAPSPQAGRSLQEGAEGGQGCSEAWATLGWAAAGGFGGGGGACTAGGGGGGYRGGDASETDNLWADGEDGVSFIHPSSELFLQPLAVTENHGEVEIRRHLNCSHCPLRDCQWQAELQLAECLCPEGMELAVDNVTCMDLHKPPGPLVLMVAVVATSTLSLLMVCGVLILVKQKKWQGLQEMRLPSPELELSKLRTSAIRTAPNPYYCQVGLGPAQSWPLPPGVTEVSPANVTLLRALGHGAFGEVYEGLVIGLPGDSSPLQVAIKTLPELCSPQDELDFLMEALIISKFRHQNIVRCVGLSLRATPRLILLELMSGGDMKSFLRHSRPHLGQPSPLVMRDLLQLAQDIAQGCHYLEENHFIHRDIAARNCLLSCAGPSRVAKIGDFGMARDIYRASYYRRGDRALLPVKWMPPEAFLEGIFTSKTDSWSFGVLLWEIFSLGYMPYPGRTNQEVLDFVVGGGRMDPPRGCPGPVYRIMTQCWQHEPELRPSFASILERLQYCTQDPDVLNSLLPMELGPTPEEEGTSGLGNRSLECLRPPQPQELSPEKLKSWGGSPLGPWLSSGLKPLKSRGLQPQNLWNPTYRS
Sequence of RAC-alpha serine/threonine-protein kinase (Homo sapiens) (P31749 whole entry): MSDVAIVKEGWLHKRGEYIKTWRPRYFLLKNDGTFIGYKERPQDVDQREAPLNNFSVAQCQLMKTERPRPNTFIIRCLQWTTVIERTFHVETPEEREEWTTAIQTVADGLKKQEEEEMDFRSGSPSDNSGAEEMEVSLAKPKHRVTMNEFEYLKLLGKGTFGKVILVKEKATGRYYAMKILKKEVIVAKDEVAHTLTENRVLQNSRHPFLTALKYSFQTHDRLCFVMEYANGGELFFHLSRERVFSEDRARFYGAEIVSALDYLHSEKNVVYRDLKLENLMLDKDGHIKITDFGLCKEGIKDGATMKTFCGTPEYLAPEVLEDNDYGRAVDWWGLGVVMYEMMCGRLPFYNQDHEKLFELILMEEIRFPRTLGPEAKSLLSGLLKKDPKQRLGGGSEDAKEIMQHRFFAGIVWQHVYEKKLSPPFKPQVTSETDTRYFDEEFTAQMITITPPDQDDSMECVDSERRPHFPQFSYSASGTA
Sequence of RAC-gamma serine/threonine-protein kinase (Homo sapiens) (Q9Y243 whole entry): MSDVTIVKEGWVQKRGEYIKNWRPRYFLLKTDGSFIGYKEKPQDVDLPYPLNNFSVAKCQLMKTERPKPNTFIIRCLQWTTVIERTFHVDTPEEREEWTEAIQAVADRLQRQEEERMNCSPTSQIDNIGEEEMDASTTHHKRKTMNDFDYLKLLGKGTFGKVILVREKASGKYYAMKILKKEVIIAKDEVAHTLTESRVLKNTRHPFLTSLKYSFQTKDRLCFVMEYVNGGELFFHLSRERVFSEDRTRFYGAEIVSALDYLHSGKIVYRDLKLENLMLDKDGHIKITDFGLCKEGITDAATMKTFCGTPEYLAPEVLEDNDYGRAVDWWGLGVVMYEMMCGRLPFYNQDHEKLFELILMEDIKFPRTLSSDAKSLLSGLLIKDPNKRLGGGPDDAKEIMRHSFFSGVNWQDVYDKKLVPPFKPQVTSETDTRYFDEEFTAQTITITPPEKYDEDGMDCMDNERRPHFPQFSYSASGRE
Sequence of Cyclin-dependent kinase-like 3 (Homo sapiens) (Q8IVW4 whole entry, looked up): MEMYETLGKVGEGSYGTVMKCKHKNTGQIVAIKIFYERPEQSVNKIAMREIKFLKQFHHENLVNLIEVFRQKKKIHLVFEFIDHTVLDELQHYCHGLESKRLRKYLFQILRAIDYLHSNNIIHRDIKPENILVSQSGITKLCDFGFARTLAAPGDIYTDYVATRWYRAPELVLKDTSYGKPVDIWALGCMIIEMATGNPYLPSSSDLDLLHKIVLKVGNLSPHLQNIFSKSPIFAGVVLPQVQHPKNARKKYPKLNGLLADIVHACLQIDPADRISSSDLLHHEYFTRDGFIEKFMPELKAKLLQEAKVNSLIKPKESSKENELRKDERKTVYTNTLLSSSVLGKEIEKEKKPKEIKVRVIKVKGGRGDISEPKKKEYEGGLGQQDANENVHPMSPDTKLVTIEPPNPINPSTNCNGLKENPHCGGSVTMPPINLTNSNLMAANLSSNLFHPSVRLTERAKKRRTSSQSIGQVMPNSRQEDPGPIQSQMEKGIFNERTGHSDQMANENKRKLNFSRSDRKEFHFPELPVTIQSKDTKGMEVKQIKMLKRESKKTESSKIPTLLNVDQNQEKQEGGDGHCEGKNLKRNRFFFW
Sequence of Receptor tyrosine-protein kinase erbB-2 (Homo sapiens) (P04626 whole entry): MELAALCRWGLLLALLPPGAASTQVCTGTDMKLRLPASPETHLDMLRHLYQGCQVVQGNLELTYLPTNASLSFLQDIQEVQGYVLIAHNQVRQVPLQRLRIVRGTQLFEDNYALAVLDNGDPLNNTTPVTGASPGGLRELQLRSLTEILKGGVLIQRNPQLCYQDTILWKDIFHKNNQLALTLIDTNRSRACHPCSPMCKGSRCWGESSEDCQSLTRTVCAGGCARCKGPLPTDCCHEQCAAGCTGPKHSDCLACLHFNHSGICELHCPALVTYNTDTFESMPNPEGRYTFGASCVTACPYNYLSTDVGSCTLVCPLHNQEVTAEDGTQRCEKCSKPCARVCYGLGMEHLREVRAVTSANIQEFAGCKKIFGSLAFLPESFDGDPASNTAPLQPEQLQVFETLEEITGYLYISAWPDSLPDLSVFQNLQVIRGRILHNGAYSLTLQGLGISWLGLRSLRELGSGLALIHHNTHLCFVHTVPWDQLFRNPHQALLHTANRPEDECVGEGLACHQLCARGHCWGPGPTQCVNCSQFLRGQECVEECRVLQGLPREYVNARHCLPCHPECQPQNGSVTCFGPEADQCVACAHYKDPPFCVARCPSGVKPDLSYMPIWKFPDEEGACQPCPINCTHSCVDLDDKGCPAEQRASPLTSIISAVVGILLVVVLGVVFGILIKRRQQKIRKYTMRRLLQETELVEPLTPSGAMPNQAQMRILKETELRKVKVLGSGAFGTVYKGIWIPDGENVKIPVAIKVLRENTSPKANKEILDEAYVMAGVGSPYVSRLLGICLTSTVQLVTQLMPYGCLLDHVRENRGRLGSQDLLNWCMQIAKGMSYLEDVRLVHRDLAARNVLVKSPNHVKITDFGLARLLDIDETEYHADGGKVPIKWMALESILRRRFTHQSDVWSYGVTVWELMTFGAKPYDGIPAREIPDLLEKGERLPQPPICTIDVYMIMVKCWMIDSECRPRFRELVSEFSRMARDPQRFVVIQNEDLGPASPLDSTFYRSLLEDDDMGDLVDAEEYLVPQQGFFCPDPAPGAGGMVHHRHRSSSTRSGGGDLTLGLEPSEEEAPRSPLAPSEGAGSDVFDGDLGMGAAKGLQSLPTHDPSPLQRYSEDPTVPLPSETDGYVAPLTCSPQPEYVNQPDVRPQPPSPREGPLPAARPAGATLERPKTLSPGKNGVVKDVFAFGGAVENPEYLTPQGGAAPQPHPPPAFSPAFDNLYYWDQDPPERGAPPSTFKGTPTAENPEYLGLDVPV

As usually defined, the inhibition is how much of the control response was suppressed. Consider `O=C(N[C@@H](C1CC1)C(F)(F)F)c1cc(-c2cnn3cc(-c4ccc(F)cc4)cnc23)cs1`, for which the fold change (FC) in [1] and in test [3] was 0 each time. The inhibition in [2] worked out at 0%.
In the case of `CNC(=O)c1ccccc1Oc1nc(Nc2cc(OC)c(OC)c(OC)c2)ncc1Br`, the inhibition in test [4] stood at 2%; in test [6], 14%. Moreover, in test [5], the fold change (FC) was 0.
As for `CC(C)[C@H](NC(=O)c1cc(-c2cnn3cc(-c4ccc(OCCN5CCCCC5)cc4)cnc23)cs1)C(F)(F)F`, the inhibition in [7] was 8%; in test [8], 5%; in [9], 58%; in test [10], 0%; in test [12], 4%. Moreover, the fold change (FC) in test [11] came out at 0.
